Measured values as given in ChEMBL document CHEMBL1158062, “Cyclopentenones, scaffolds for organic syntheses produced by the endophytic fungus mitosporic dothideomycete sp. LRUB20” (J Nat Prod, 2006).
Converted amounts (≈) assume the structure as drawn. The source made the active and inactive calls. The rule behind the calls is not given here.

Assays:
[1] = tested on: BC; assay: Cytotoxicity against BC cells at 50 ug/ml by SRB assay; assay type: functional, cell-based
[2] = tested on: KB; assay: Cytotoxicity against human KB cells at 50 ug/ml by SRB assay; assay type: functional, cell-based
[3] = tested on: Vero; assay: Cytotoxicity against african green monkey Vero cells at 50 ug/ml by SRB assay; assay type: cell-based; conditions: chlorocebus sabaeus
[4] = tested on: NCI-H187; assay: Cytotoxicity against human NCI-H187 cells at 50 ug/ml by SRB assay; assay type: functional, cell-based
[5] = tested on: NCI-H187; assay: Cytotoxicity against human NCI-H187 cells by SRB assay; assay type: functional, cell-based
Summary of the method: (§1)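 Colorimetric cytotoxicity read-out following the Skehan method, run on Vero, KB, NCI-H187 and BC cell lines, with ellipticine included as the reference compound; result reported as IC50.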

[6] = tested on: Mycobacterium tuberculosis; assay: Antimycobacterial activity against Mycobacterium tuberculosis H37Ra by microplate alamar blue assay; assay type: functional
Summary of the method: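 M. tuberculosis H37Ra grown in Middlebrook 7H9 broth and tested in a microplate Alamar Blue assay, with MIC as the read-out. Isoniazid and kanamycin sulfate were run as standard drugs.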

[7] = tested on: BC; assay: Cytotoxicity against BC cells by SRB assay; assay type: functional, cell-based; summary of the method: as §1
[8] = tested on: KB; assay: Cytotoxicity against human KB cells by SRB assay; assay type: functional, cell-based; summary of the method: as §1
[9] = tested on: Vero; assay: Cytotoxicity against african green monkey Vero cells by SRB assay; assay type: cell-based; conditions: chlorocebus sabaeus; summary of the method: as §1

| Compound | Activity [1] | Activity [2] | Activity [3] | Activity [4] | Activity [5] | MIC [6] [mg/L] | Activity [7] | Activity [8] | IC50 [9] [mg/L] |
| --- | --- | --- | --- | --- | --- | --- | --- | --- | --- |
| CC1=C(CO)/C(=N/Nc2ccc([N+](=O)[O-])cc2[N+](=O)[O-])CC1 | inactive | inactive | Not Active | inactive |  |  |  |  |  |
| C[C@@H]1CC/C(=N\Nc2ccc([N+](=O)[O-])cc2[N+](=O)[O-])[C@@H]1CO |  |  |  |  | inactive | 200 (≈ 649 µM) | inactive | inactive | 21.7 (≈ 70.4 µM) |
| CC1=C(CO)C(=O)CC1 | inactive | inactive | Not Active | inactive |  | 200 (≈ 1590 µM) |  |  |  |
| COC(=O)c1cc(O)cc(OC)c1Oc1cc(C)cc(O)c1C(=O)O [ASTERRIC ACID] | inactive | inactive | Not Active | inactive |  | 200 (≈ 574 µM) |  |  |  |
